In ChEMBL document CHEMBL3393048, “Discovery of potent cytotoxic ortho-aryl chalcones as new scaffold targeting tubulin and mitosis with affinity-based fluorescence” (J Med Chem, 2014):
pIC50: −log10 of the molar value. Active and inactive are the calls of the source. The calls are words filed in the database; no cut-off is given here.

Tests used:
[1] = Antiproliferative activity against human CNE2 cells after 48 hrs by SRB method; type: functional, cell-based; conditions: CNE-2, 48 h
Procedure, shortened: (§1)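 SRB assay. Cells in DMEM high glucose with 10% FBS were seeded at 5000/well and grown 24 h; a day-0 plate was fixed at that point. Compounds were added in triplicate for 48 h. IC50 came from nonlinear regression of dose–response curves from at least two independent experiments.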

MCF7 [2] = assay: Antiproliferative activity against human MCF7 cells after 48 hrs by SRB method; type: functional, cell-based; conditions: MCF7, 48 h; procedure, shortened: as §1
A549 [3] = assay: Antiproliferative activity against human A549 cells after 48 hrs by SRB method; type: functional, cell-based; conditions: A549, 48 h
Procedure, shortened: as §1, with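 “h. Cells were fixed with TCA at 4 °C for 1 h, stained with 0.4% SRB, and the dye was solubilized in 10 mM Tris pH 10.4. OD was read at 515 nm with day-0 OD subtracted.” for “h.”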

SW480 = assay: Antiproliferative activity against human SW480 cells after 48 hrs by SRB method; type: functional, cell-based; conditions: SW480, 48 h; procedure, shortened: as §1
HepG2 = assay: Antiproliferative activity against human HepG2 cells after 48 hrs by SRB method; type: functional, cell-based; conditions: HepG2, 48 h; procedure, shortened: as §1
A2780 [4] = assay: Antiproliferative activity against human A2780 cells after 48 hrs by SRB method; type: functional, cell-based; conditions: A2780, 48 h; procedure, shortened: as §1
[5] = Drug resistance index, ratio of IC50 for vincristine-resistant human HCT8 cells to IC50 for human HCT8 cells; type: functional, HCT-8
Procedure, shortened: (§2)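 Drug resistance index = IC50 in the resistant line / IC50 in its parental line. […] Pairs: A549/CDDP vs A549, MCF-7/DOX vs MCF-7, A2780/TAX vs A2780, HCT-8/VCT vs HCT-8.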

A2780 [6] = assay: Drug resistance index, ratio of IC50 for taxol-resistant human A2780 cells to IC50 for human A2780 cells; type: functional; procedure, shortened: as §2
MCF7 [7] = assay: Drug resistance index, ratio of IC50 for doxorubicin-resistant human MCF7 cells to IC50 for human MCF7 cells; type: functional; procedure, shortened: as §2
MCF7 [8] = assay: Antiproliferative activity against doxorubicin-resistant human MCF7 cells after 48 hrs by SRB method; type: functional, cell-based; conditions: MCF7, 48 h; procedure, shortened: as §1
[9] = Antiproliferative activity against vincristine-resistant human HCT8 cells after 48 hrs by SRB method; type: functional, cell-based; conditions: HCT-8, 48 h
Procedure, shortened: as §1, with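 “h. Cells were fixed with TCA at 4 °C for 1 h, stained with 0.4% SRB, and the dye was solubilized in 10 mM Tris pH 10.4. OD was read at 515 nm with day-0 OD subtracted.” for “h.”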

A549 [10] = assay: Antiproliferative activity against cis-platinum-resistant human A549 cells after 48 hrs by SRB method; type: functional, cell-based; conditions: A549, 48 h
Procedure, shortened: as §1, with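 “h. Cells were fixed with TCA at 4 °C for 1 h, stained with 0.4% SRB, and the dye was solubilized in 10 mM Tris pH 10.4. OD was read at 515 nm with day-0 OD subtracted.” for “h.”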

Tubulin = assay: Inhibition of tubulin polymerization (unknown origin) by DAPI staining-based fluorescence microscopy; type: protein-complex assay, Homo sapiens
Procedure, shortened: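 Purified tubulin (99% pure; 20 μM as supplied) mixed with compound in general tubulin buffer (80 mM PIPES pH 6.9, 2.0 mM MgCl₂, 0.5 mM EGTA) with 1 mM GTP, 20% glycerol and DAPI reporter. Polymerization tracked kinetically at 37 °C as fluorescence rise (ex 360, em 450 nm). Duplicate wells per concentration. IC50 from at least two independent experiments.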

A549 [11] = assay: Drug resistance index, ratio of IC50 for cis-platinum-resistant human A549 cells to IC50 for human A549 cells; type: functional; procedure, shortened: as §2
A2780 [12] = assay: Antiproliferative activity against taxol-resistant human A2780 cells after 48 hrs by SRB method; type: functional, cell-based; conditions: A2780, 48 h; procedure, shortened: as §1
[13] = Antiproliferative activity against human HCT8 cells after 48 hrs by SRB method; type: functional, cell-based; conditions: HCT-8, 48 h; procedure, shortened: as §1
Tubulin (Homo sapiens) = Tubulin (Homo sapiens) (UniProt P68371+Q9H4B7+P0DPH7+P68366+Q13509+Q71U36+P04350+Q3ZCM7+P07437+P68363+Q9BQE3+Q6PEY2+Q13885+Q9BVA1+Q9BUF5); assay: Inhibition of tubulin polymerization (unknown origin) at 20 uM by DAPI staining-based fluorescence microscopy; type: protein-complex assay
A549 [14] = assay: Cell cycle arrest in human A549 cells assessed as accumulation at G2/M phase at 7.81 to 250 nM after 24 hrs by Hoechst 33342 staining-based ArrayScanVTI analysis; type: functional
Procedure, shortened: (§3)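 A549 cells were seeded at 5000/well, cultured overnight, then treated 24 h over a 7.81–250 concentration series. Cells were fixed in prewarmed paraformaldehyde 10 min, permeabilized with Triton X-100, and nuclei stained with Hoechst 33342. Imaging was by ArrayScan VTI high-content analysis. Phase percentage = cells within a gated fluorescence intensity / total cells counted.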

A549 [15] = assay: Cell cycle arrest in human A549 cells assessed as accumulation at G2/M phase at 62.5 nM after 24 hrs by Hoechst 33342 staining-based ArrayScanVTI analysis; type: functional; procedure, shortened: as §3

SMILES	pIC50 (MCF7 [2])	pIC50 (A549 [3])	pIC50 (SW480)	pIC50 (HepG2)	pIC50 [1]	other results
COc1ccc(C(=O)/C=C/c2ccccc2-c2ccc(F)cc2)cc1OC	5.15	5.12	5.08	5.18	5.12	
COc1ccc(CNC(=O)c2ccccc2-c2ccc(F)cc2)cc1OC	< 4.30	< 4.30	< 4.30	< 4.30	< 4.30	
COc1ccc(/C=C/C(=O)c2ccccc2-c2cc(OC)c(OC)c(OC)c2)cc1O	6.17	6.54	6.52	6.72	6.10	pIC50 (A2780 [4]): 6.42; Ratio IC50 [5]: 4; Ratio IC50 (A2780 [6]): 4.3; Ratio IC50 (MCF7 [7]): 0.24; pIC50 (MCF7 [8]): 6.77; pIC50 [9]: 5.70; pIC50 (A549 [10]): 6.23; pIC50 (Tubulin): 5.55; Ratio IC50 (A549 [11]): 2; pIC50 (A2780 [12]): 5.80; pIC50 [13]: 6.28
COc1cc(C(=O)/C=C/c2ccccc2-c2ccc(F)nc2)ccc1O	4.57	4.89	5.07	5.00	4.72	
COc1ccc(C(=O)/C=C/c2ccccc2-c2ccc(F)cc2)cc1O	6.25	6.03	6.47	6.72	6.12	
COc1cccc2c1C(=O)c1c(O)c3c(c(O)c1C2=O)C[C@@](O)(C(=O)CO)C[C@@H]3O[C@H]1C[C@H](N)[C@H](O)[C@H](C)O1 [DOXORUBICIN]						pIC50 [9]: 5.47; pIC50 (A549 [10]): 6.54; pIC50 (A2780 [12]): 5.72
COc1cc(C(=O)/C=C/c2ccccc2-c2ccc(F)cc2)cc(OC)c1OC	5.04	5.66	5.66	4.92	5.42	
COc1ccc(C(=O)/C=C/c2ccccc2-c2ccc(F)nc2)cc1OC	4.39	4.77	4.82	4.77	4.77	
COc1cc(CNC(=O)c2ccccc2-c2ccc(F)cc2)cc(OC)c1OC	< 4.30	< 4.30	< 4.30	< 4.30	< 4.30	
O=C(/C=C/c1ccccc1-c1ccc(F)cc1)c1cccc(O)c1	5.03	5.16	5.06	5.38	5.14	
O=C(/C=C/c1ccccc1-c1ccc(F)nc1)c1cccc(O)c1	4.92	5.16	5.13	5.19	5.06	
O=C(/C=C/c1cccs1)c1ccccc1-c1ccc(F)cc1	5.02	4.92	4.80	5.21	5.23	inhibition (Tubulin (Homo sapiens)): Active
Cc1ccc(/C=C/C(=O)c2ccccc2-c2ccc(F)cc2)o1	4.64	4.51	4.64	4.92	4.85	
COc1cc(C(=O)/C=C/c2ccccc2-c2ccc(F)cc2)ccc1O	5.27	5.34	5.38	5.51	5.32	
COc1ccc(OC)c(/C=C/C(=O)c2ccccc2-c2ccc(OC)c(OC)c2)c1	5.51	5.39	5.28	5.68	5.62	inhibition (Tubulin (Homo sapiens)): Active
COc1ccc(/C=C/C(=O)c2ccccc2-c2ccc(F)nc2)cc1OC	5.55	5.92	5.89	6.00	5.80	
CC(=O)O[C@H]1C(=O)[C@@]2(C)[C@H]([C@H](OC(=O)c3ccccc3)[C@]3(O)C[C@H](OC(=O)[C@H](O)[C@@H](NC(=O)c4ccccc4)c4ccccc4)C(C)=C1C3(C)C)[C@]1(OC(C)=O)CO[C@@H]1C[C@@H]2O [PACLITAXEL]			8.15	7.55		pIC50 [9]: 5.59; pIC50 [13]: 7.68
COc1ccc(/C=C/C(=O)c2ccccc2-c2ccc(OC)c(OC)c2OC)cc1O	6.32	6.72	6.77	6.64	6.80	
COc1ccc(CNC(=O)c2ccccc2-c2ccc(F)cc2)cc1	< 4.30	< 4.30	< 4.30	< 4.30	< 4.30	
COc1ccc(C(=O)/C=C/c2ccccc2-c2ccc(F)nc2)cc1O	5.70	5.49	5.80	5.74	5.68	

Second part, led by results:

pIC50 (MCF7 [2])	pIC50 (A549 [3])	pIC50 (SW480)	pIC50 (HepG2)	SMILES	pIC50 [1]	other results
4.89	< 4.30	5.00	5.09	COc1ccc(C(=O)/C=C/c2ccccc2-c2ccc(F)nc2)cc1	4.89	
5.15	5.07	5.17	5.37	COc1ccc(-c2ccccc2C(=O)/C=C/c2ccc(F)cc2)cc1OC	5.27	inhibition (Tubulin (Homo sapiens)): inactive
6.08	6.24	6.70	7.01	COc1ccc(/C=C/C(=O)c2ccccc2-c2cccnc2)cc1	7.19	
5.57	6.03	6.48	6.54	COc1ccc(/C=C/C(=O)c2ccccc2-c2ccc(F)nc2)cc1	6.80	
5.92	6.48	6.80	6.82	COc1ccc(/C=C/C(=O)c2ccccc2-c2cccc(F)c2)cc1OC	6.19	
5.28	5.15	5.24	5.30	COc1cccc(/C=C/C(=O)c2ccccc2-c2ccc(F)cc2)c1OC	5.28	inhibition (Tubulin (Homo sapiens)): Active
6.62	6.36	6.24	7.02	COc1ccc(/C=C/C(=O)c2ccccc2-c2ccc(F)cc2)cc1OC	7.09	
6.72	7.19	7.24	7.64	COc1ccc(/C=C/C(=O)c2ccccc2-c2ccc(F)cc2)cc1O	7.06	pIC50 (A2780 [4]): 7.57; Ratio IC50 [5]: 11; Activity (A549 [14]): Active; Ratio IC50 (A2780 [6]): 18; Ratio IC50 (MCF7 [7]): 0.04; pIC50 (MCF7 [8]): 8.15; pIC50 [9]: 6.38; pIC50 (A549 [10]): 6.37; pIC50 (Tubulin): 5.89; Activity (A549 [15]): Active; Ratio IC50 (A549 [11]): 10; pIC50 (A2780 [12]): 6.30; pIC50 [13]: 7.42
6.19	6.55	6.85	6.96	COc1ccc(/C=C/C(=O)c2ccccc2-c2cccc(F)c2)cc1	7.14	pIC50 (A2780 [4]): 6.80; Ratio IC50 [5]: 1.1; Ratio IC50 (A2780 [6]): 5.2; Ratio IC50 (MCF7 [7]): 0.64; pIC50 (MCF7 [8]): 7.08; pIC50 [9]: 6.66; pIC50 (A549 [10]): 6.32; pIC50 (Tubulin): 5.40; Ratio IC50 (A549 [11]): 2.1; pIC50 (A2780 [12]): 6.07; pIC50 [13]: 6.70
5.08	5.17	5.19	5.48	COc1ccc(-c2ccccc2C(=O)/C=C/c2ccc(Br)cc2)cc1OC	5.32	inhibition (Tubulin (Homo sapiens)): inactive
5.96	5.80	6.05	6.22	COc1ccc(/C=C/C(=O)c2ccccc2-c2ccc(OC)c(OC)c2)cc1	6.49	
5.77	5.96	5.62	6.28	COc1ccc(OC)c(/C=C/C(=O)c2ccccc2-c2ccc(F)cc2)c1	6.12	
5.06	5.09	5.08	5.20	COc1ccc(C(=O)/C=C/c2ccccc2-c2ccc(F)cc2)cc1	5.05	
